Measured values taken from ChEMBL document CHEMBL2057149 (J Med Chem, 2012).
Calls of active or inactive are those of the source. The rule behind the calls is not given here.

Tests used:
[1] = target: Fibroblast growth factor 1 (Homo sapiens, UniProt P05230); assay: Binding affinity to FGF-1 by surface plasmon resonance assay
Summary of the method: (§1)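 Solution-affinity SPR on heparin-coated CM4 chips. FGF-1 measured in HBS-EP (10 mM HEPES pH 7.4, 150 mM NaCl, 3.0 mM EDTA, 0.005% polysorbate 20); FGF-2 measured in HBS-EP with 300 mM NaCl. Kd is the average of at least duplicate measurements ± SD.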

[2] = target: Fibroblast growth factor 2 (Homo sapiens, UniProt P09038); assay: Binding affinity to FGF-2 by surface plasmon resonance assay; summary of the method: as §1
Chain of Fibroblast growth factor 2 (P09038 143-288 limits assumed): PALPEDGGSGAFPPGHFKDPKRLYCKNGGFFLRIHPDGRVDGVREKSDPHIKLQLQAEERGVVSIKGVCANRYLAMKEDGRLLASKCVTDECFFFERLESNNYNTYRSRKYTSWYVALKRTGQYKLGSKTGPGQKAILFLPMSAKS

Heparanase = target: T1, Heparanase (Homo sapiens, UniProt Q9Y251); assay: Inhibition of human recombinant heparanase after 2 to 24 hrs by WST1 dye based fondaparinux assay
T1 sequence (Q9Y251 whole entry): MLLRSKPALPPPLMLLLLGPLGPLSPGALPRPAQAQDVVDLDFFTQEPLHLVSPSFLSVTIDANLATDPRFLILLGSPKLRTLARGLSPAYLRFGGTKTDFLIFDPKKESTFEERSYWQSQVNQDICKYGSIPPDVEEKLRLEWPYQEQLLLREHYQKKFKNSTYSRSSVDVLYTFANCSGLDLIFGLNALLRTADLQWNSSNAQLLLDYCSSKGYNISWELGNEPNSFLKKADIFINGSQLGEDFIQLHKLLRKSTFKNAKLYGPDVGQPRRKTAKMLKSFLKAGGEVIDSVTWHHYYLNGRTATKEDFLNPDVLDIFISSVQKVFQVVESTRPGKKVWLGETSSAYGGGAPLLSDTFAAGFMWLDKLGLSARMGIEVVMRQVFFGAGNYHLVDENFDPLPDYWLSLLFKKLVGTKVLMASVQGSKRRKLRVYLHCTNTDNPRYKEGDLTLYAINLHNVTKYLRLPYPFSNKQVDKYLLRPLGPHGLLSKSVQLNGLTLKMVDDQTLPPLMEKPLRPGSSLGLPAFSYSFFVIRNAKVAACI

HUVEC [3] = assay: Antiangiogenic activity in FGF1-stimulated HUVEC cells after 72 hrs by CellTiter assay; type: functional, cell-based; settings: Homo sapiens
HUVEC [4] = assay: Antiangiogenic activity in FGF2-stimulated HUVEC cells after 72 hrs by CellTiter assay; type: functional, cell-based; settings: Homo sapiens
HUVEC [5] = assay: Antiangiogenic activity in VEGF-stimulated HUVEC cells after 72 hrs by CellTiter assay; type: functional, cell-based; settings: Homo sapiens
HMVEC [6] = assay: Antiangiogenic activity in FGF1-stimulated HMVEC cells after 72 hrs by CellTiter assay; type: functional, cell-based; settings: Homo sapiens
HMVEC [7] = assay: Antiangiogenic activity in FGF2-stimulated HMVEC cells after 72 hrs by CellTiter assay; type: functional, cell-based; settings: Homo sapiens
HMVEC [8] = assay: Antiangiogenic activity in VEGF-stimulated HMVEC cells after 72 hrs by CellTiter assay; type: functional, cell-based; settings: Homo sapiens
Plasma [9] = assay: Anticoagulant activity in pooled human plasma assessed as activated partial thromboplastin time at 0.1 mg/ml; type: ADME, cell-free
Summary of the method: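 APTT of pooled normal human plasma measured with compound at 0–100 μg/mL in PBS on a ball coagulameter, using unfractionated heparin as the reference. Normal range 26–36 s; coefficient of variation 2% at 36 s and 5–7% at 90 s or above. Values are the mean of two determinations.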

Plasma [10] = assay: Anticoagulant activity in pooled human plasma assessed as prolongation of the recalcification time at 0.1 mg/ml by Heptest assay; type: ADME, cell-free
Summary of the method: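 Heptest clotting time in pooled normal human plasma; normal range 13–20 s. Values are the mean of two determinations.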

[11] = target: Vascular endothelial growth factor A (Homo sapiens) (UniProt P15692); assay: Binding affinity to VEGF by surface plasmon resonance assay

Chain of Fibroblast growth factor 1 (P05230 whole entry): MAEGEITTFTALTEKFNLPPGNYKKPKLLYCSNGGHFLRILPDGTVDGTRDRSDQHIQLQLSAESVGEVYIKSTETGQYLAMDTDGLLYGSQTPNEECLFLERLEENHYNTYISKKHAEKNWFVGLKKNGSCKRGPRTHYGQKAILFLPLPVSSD

Row | SMILES | Kd [1] [nM] | Kd [2] [nM] | Ki (Heparanase) [nM] | IC50 (HUVEC [3]) [µM] | IC50 (HUVEC [4]) [nM] | IC50 (HUVEC [5]) [nM] | Activity (HMVEC [6]) | Activity (HMVEC [7]) | Activity (HMVEC [8]) | APTT (Plasma [9]) [s] | Time (Plasma [10]) [s] | Kd [11] [nM]
1 | CC(C)CCC[C@@H](C)[C@H]1CC[C@H]2[C@@H]3CC[C@H]4C[C@@H](O[C@@H]5O[C@H](COS(=O)(=O)[O-])[C@@H](O[C@H]6O[C@H](COS(=O)(=O)[O-])[C@@H](O[C@H]7O[C@H](COS(=O)(=O)[O-])[C@@H](OS(=O)(=O)[O-])[C@H](OS(=O)(=O)[O-])[C@H]7OS(=O)(=O)[O-])[C@H](OS(=O)(=O)[O-])[C@H]6OS(=O)(=O)[O-])[C@H](OS(=O)(=O)[O-])[C@H]5OS(=O)(=O)[O-])CC[C@]4(C)[C@H]3CC[C@]12C.[Na+].[Na+].[Na+].[Na+].[Na+].[Na+].[Na+].[Na+].[Na+].[Na+] | 24.8 | 547 | 9.1 | 2.5 | 2300 | 1600 | Active | Active | Active | 51.6 | 29.2 | 190
2 | CC(C)CCC[C@@H](C)[C@H]1CC[C@H]2[C@@H]3CC[C@H]4C[C@@H](O[C@H]5O[C@H](COS(=O)(=O)[O-])[C@@H](OS(=O)(=O)[O-])[C@H](OS(=O)(=O)[O-])[C@@H]5O[C@H]5O[C@H](COS(=O)(=O)[O-])[C@@H](OS(=O)(=O)[O-])[C@H](O[C@H]6O[C@H](COS(=O)(=O)[O-])[C@@H](OS(=O)(=O)[O-])[C@H](OS(=O)(=O)[O-])[C@@H]6OS(=O)(=O)[O-])[C@@H]5OS(=O)(=O)[O-])CC[C@]4(C)[C@H]3CC[C@]12C.[Na+].[Na+].[Na+].[Na+].[Na+].[Na+].[Na+].[Na+].[Na+].[Na+] | 18.5 | 631 | 6.4 | 4.4 | 2270 | 1000 | Active | Active | Active | 50.7 | 27.3 | 319
3 | CC(C)CCC[C@@H](C)[C@H]1CC[C@H]2[C@@H]3CC[C@H]4C[C@@H](O[C@@H]5O[C@H](COS(=O)(=O)[O-])[C@@H](O[C@H]6O[C@H](COS(=O)(=O)[O-])[C@@H](OS(=O)(=O)[O-])[C@H](OS(=O)(=O)[O-])[C@H]6OS(=O)(=O)[O-])[C@H](OS(=O)(=O)[O-])[C@H]5OS(=O)(=O)[O-])CC[C@]4(C)[C@H]3CC[C@]12C.[Na+].[Na+].[Na+].[Na+].[Na+].[Na+].[Na+] | 560 | 2200 | – | 4 | > 10000 | 5200 | Active | Active | Active | 38.6 | 23.9 | 1200
4 | CC(C)CCC[C@@H](C)[C@H]1CC[C@H]2[C@@H]3CC[C@H]4C[C@@H](O[C@@H]5O[C@H](COS(=O)(=O)[O-])[C@@H](O[C@@H]6O[C@H](COS(=O)(=O)[O-])[C@@H](OS(=O)(=O)[O-])[C@H](OS(=O)(=O)[O-])[C@H]6OS(=O)(=O)[O-])[C@H](OS(=O)(=O)[O-])[C@H]5OS(=O)(=O)[O-])CC[C@]4(C)[C@H]3CC[C@]12C.[Na+].[Na+].[Na+].[Na+].[Na+].[Na+].[Na+] | 870 | 2000 | – | 6 | 5600 | 5600 | Active | Active | Active | 38.8 | 25.3 | 1350
5 | CC(C)CCC[C@@H](C)[C@H]1CC[C@H]2[C@@H]3CC[C@H]4C[C@@H](OCc5cn(CCCO[C@H]6O[C@H](COS(=O)(=O)[O-])[C@@H](OS(=O)(=O)[O-])[C@H](OS(=O)(=O)[O-])[C@@H]6O[C@H]6O[C@H](COS(=O)(=O)[O-])[C@@H](OS(=O)(=O)[O-])[C@H](O[C@H]7O[C@H](COS(=O)(=O)[O-])[C@@H](OS(=O)(=O)[O-])[C@H](O[C@H]8O[C@H](COS(=O)(=O)[O-])[C@@H](OS(=O)(=O)[O-])[C@H](O[C@H]9O[C@H](COS(=O)(=O)[O-])[C@@H](OS(=O)(=O)[O-])[C@H](OS(=O)(=O)[O-])[C@@H]9OS(=O)(=O)[O-])[C@@H]8OS(=O)(=O)[O-])[C@@H]7OS(=O)(=O)[O-])[C@@H]6OS(=O)(=O)[O-])nn5)CC[C@]4(C)[C@H]3CC[C@]12C.[Na+].[Na+].[Na+].[Na+].[Na+].[Na+].[Na+].[Na+].[Na+].[Na+].[Na+].[Na+].[Na+].[Na+].[Na+].[Na+] | 0.24 | 39 | 5.5 | 0.99 | 390 | 220 | Active | Active | Active | 63.3 | 29.6 | 1.04
6 | CC(C)CCC[C@@H](C)[C@H]1CC[C@H]2[C@@H]3CC[C@H]4C[C@@H](O[C@H]5O[C@H](COS(=O)(=O)[O-])[C@@H](OS(=O)(=O)[O-])[C@H](OS(=O)(=O)[O-])[C@@H]5O[C@H]5O[C@H](COS(=O)(=O)[O-])[C@@H](OS(=O)(=O)[O-])[C@H](OS(=O)(=O)[O-])[C@@H]5OS(=O)(=O)[O-])CC[C@]4(C)[C@H]3CC[C@]12C.[Na+].[Na+].[Na+].[Na+].[Na+].[Na+].[Na+] | – | – | – | > 10 | 2220 | 1800 | Active | Active | Active | 40.6 | 25.5 | 1300
7 | CCCCCCCCCCCCCCCCCC(=O)NCCCO[C@@H]1O[C@H](COS(=O)(=O)[O-])[C@@H](O[C@H]2O[C@H](COS(=O)(=O)[O-])[C@@H](O[C@H]3O[C@H](COS(=O)(=O)[O-])[C@@H](OS(=O)(=O)[O-])[C@H](OS(=O)(=O)[O-])[C@H]3OS(=O)(=O)[O-])[C@H](OS(=O)(=O)[O-])[C@H]2OS(=O)(=O)[O-])[C@H](OS(=O)(=O)[O-])[C@H]1OS(=O)(=O)[O-].[Na+].[Na+].[Na+].[Na+].[Na+].[Na+].[Na+].[Na+].[Na+].[Na+] | – | – | – | – | – | – | Active | Active | Active | 51.1 | 24.9 | 380
8 | CC(C)CCC[C@@H](C)[C@H]1CC[C@H]2[C@@H]3CC[C@H]4C[C@@H](O[C@H]5O[C@H](COS(=O)(=O)[O-])[C@@H](OS(=O)(=O)[O-])[C@H](OS(=O)(=O)[O-])[C@@H]5OS(=O)(=O)[O-])CC[C@]4(C)[C@H]3CC[C@]12C.[Na+].[Na+].[Na+].[Na+] | – | > 3000 | – | 2.2 | 2900 | 2240 | Active | Active | Active | 36.1 | 23.9 | 3000
9 | CC(C)CCC[C@@H](C)[C@H]1CC[C@H]2[C@@H]3CC[C@H]4C[C@@H](OCc5cn([C@@H]6O[C@H](COS(=O)(=O)[O-])[C@@H](O[C@H]7O[C@H](COS(=O)(=O)[O-])[C@@H](OS(=O)(=O)[O-])[C@H](OS(=O)(=O)[O-])[C@H]7OS(=O)(=O)[O-])[C@H](OS(=O)(=O)[O-])[C@H]6OS(=O)(=O)[O-])nn5)CC[C@]4(C)[C@H]3CC[C@]12C.[Na+].[Na+].[Na+].[Na+].[Na+].[Na+].[Na+] | – | – | – | 4.1 | 4170 | 1130 | Active | Active | Active | 40.3 | 26.7 | 1930
